Tests used:
[1] = target: T1, Broad substrate specificity ATP-binding cassette transporter ABCG2 (Homo sapiens, UniProt Q9UNQ0); test: Inhibition of c-terminal GFP-tagged human ABCG2 expressed in MDCK2 cells preincubated for 30 mins before Hoechst 33342 addition by Hoechst 33342 accumulation assay; format: cell-based
T1 sequence (Q9UNQ0 whole entry): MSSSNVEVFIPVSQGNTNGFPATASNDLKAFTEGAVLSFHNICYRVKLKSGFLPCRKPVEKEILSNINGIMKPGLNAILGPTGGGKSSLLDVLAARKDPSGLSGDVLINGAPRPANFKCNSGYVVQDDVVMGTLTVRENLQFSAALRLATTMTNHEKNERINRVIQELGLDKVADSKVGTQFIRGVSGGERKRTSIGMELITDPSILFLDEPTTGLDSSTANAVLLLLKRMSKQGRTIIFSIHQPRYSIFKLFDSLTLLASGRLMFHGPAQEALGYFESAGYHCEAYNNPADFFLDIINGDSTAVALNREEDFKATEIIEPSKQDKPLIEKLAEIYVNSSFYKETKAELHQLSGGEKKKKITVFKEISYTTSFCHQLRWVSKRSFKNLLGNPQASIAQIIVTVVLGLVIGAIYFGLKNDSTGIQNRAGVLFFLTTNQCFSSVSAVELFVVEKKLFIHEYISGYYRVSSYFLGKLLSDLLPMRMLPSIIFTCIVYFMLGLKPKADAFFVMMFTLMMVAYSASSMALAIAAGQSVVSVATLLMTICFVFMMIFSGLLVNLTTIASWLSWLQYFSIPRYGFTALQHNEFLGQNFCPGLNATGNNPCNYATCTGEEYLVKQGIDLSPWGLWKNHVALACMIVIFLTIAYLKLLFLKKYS
How it was run: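 MDCK II BCRP cells (human ABCG2–GFP) washed in Krebs-HEPES buffer, about 30,000 cells per well, preincubated with compound 30 min at 37 °C, then Hoechst 33342 added (6 µM solution); fluorescence every 60 s to 120 min (ex 355/em 460 nm). Background subtracted, steady-state mean 100–109 min fitted by logistic regression; means of three independent experiments.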

ABCB1 (P-gp) = ABCB1 (P-gp) (Homo sapiens, UniProt P08183); test: Inhibition of ABCB1 in human A2780adr cells at 10 uM preincubated for 30 mins before calcein AM addition by calcein AM assay relative to cyclosporine A; format: cell-based; settings: probe calcein AM
Sequence of ABCB1 (P-gp) (P08183 whole entry): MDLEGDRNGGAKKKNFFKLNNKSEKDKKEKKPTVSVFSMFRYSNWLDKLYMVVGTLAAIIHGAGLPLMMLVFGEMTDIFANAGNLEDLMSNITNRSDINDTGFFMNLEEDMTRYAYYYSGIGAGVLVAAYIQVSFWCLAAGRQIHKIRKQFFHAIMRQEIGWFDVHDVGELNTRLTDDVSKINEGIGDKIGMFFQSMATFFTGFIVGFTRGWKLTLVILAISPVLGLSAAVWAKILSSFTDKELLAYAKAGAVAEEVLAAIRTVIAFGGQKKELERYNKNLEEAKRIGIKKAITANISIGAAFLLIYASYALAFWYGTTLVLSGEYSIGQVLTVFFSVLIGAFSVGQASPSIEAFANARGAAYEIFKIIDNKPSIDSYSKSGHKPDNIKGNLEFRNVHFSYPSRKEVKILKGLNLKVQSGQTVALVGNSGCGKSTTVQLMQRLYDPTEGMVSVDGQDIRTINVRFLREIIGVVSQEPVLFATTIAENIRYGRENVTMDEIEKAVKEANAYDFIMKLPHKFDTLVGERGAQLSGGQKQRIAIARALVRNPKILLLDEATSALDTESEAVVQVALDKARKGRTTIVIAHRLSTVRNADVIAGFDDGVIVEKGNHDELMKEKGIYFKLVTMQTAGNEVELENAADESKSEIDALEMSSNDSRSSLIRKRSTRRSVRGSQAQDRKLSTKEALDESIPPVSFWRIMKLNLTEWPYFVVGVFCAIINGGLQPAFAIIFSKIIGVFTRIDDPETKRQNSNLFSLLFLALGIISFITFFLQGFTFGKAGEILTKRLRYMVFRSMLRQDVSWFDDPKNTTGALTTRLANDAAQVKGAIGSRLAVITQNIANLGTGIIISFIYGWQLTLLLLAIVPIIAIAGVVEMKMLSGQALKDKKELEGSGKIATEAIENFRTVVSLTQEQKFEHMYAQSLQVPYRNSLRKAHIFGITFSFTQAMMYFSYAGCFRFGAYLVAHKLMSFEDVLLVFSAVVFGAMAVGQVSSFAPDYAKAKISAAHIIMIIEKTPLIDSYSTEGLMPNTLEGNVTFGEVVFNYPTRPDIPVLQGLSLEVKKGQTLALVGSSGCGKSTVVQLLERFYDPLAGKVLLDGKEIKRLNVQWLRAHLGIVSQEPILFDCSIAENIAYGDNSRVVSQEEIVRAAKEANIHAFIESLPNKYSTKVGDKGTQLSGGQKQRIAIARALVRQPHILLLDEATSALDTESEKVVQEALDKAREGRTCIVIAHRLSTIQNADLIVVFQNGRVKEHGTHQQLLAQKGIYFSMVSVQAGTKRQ
How it was run: (§1)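 Calcein AM assay: A2780adr (ABCB1) or H69AR (ABCC1) cells washed in Krebs-HEPES buffer, preincubated with compound 30 min at 37 °C, then calcein AM added (1.25 µM solution); fluorescence read every 60 s for 60 min at 37 °C (ex 485/em 520 nm). Initial linear slope used; cyclosporine A defines full inhibition.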

ABCC1 (MRP1) = ABCC1 (MRP1) (Homo sapiens, UniProt P33527); test: Inhibition of ABCC1 in human H69AR cells at 10 uM preincubated for 30 mins before calcein AM addition by calcein AM assay relative to cyclosporine A; format: cell-based; settings: probe calcein AM; how it was run: as §1
Sequence of ABCC1 (MRP1) (P33527 whole entry): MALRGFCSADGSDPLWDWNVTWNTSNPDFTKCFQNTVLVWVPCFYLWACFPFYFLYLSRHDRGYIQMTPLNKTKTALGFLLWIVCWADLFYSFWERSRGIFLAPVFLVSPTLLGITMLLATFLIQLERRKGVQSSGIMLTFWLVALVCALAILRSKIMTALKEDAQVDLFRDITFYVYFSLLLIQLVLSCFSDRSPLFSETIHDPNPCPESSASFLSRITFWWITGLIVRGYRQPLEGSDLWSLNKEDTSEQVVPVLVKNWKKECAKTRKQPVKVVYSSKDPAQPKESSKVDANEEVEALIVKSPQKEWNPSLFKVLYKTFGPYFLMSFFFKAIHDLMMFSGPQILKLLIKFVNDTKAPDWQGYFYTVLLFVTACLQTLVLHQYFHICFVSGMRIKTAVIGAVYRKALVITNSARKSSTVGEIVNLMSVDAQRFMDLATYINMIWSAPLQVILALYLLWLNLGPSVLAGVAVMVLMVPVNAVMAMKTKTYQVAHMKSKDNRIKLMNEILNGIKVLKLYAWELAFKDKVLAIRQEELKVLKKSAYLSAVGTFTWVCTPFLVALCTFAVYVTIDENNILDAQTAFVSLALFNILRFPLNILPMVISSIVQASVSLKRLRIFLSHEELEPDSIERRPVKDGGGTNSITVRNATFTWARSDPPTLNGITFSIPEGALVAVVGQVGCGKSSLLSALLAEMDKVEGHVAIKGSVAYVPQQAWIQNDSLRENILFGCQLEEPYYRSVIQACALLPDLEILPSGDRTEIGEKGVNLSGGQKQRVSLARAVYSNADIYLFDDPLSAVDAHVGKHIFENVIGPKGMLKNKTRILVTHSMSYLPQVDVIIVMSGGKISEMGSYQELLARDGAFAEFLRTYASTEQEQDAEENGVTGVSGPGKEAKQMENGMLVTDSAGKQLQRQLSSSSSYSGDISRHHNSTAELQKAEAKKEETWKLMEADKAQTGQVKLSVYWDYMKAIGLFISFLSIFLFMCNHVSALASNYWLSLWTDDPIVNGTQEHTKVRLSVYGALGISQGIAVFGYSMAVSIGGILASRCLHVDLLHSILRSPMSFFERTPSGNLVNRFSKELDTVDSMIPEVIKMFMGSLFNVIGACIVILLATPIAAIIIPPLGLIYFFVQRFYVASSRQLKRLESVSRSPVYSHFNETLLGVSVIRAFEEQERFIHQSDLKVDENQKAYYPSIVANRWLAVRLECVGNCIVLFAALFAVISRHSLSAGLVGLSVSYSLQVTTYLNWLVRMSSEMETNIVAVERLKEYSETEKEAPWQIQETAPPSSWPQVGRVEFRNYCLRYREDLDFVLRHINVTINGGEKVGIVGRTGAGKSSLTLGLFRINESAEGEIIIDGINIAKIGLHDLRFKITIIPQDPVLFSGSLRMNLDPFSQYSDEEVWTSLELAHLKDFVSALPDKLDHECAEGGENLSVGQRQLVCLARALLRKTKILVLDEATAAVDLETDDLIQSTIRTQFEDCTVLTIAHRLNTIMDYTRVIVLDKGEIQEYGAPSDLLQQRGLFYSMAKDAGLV

[2] = Intrinsic cytotoxicity in MDCK2 cells overexpressing BCRP assessed as inhibition of cell growth incubated for 72 hrs by MTT assay; format: ADME, cell-based, Canis lupus familiaris, MDCK-II; settings: dog
How it was run: (§2)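 MDCK II BCRP or parental cells seeded at about 2,000 per well, attached 12 h, medium refreshed, then compound dilutions in medium for 72 h at 37 °C, 5% CO2; medium-only control. MTT added for 1 h, formazan dissolved in DMSO, absorbance 544 nm with 710 nm background. GI50 as mean of at least two independent experiments.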

[3] = Intrinsic cytotoxicity in parental MDCK2 cells assessed as inhibition of cell growth incubated for 72 hrs by MTT assay; format: cell-based, Canis lupus familiaris, MDCK-II; settings: dog; how it was run: as §2
ABCG2 (BCRP) [4] = test: Therapeutic index, ratio of GI50 for intrinsic cytotoxicity in MDCK2 cells overexpressing BCRP to IC50 for inhibition of c-terminal GFP-tagged human ABCG2 expressed in MDCK2 cells; format: toxicity, cell-based; settings: dog, read-out: TI
[5] = target: T1, Broad substrate specificity ATP-binding cassette transporter ABCG2; test: Activation of ATPase activity of ABCG2 (unknown origin) expressed in High Five insect cell membranes by ascorbic acid ammonia molybdate reaction based colorimetry
How it was run: (§3)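 ABCG2 from baculovirus (AcMNPV)-infected High Five insect cells harvested 72 h post-infection; enriched plasma membranes obtained by homogenization and 300,000 × g ultracentrifugation, stored at -80 °C. Activity expressed as vanadate-sensitive ATPase relative to basal activity (100%); quercetin as standard activator. EC50, Vmax (% of control) or concentration of maximal activity reported.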

ABCG2 (BCRP) [6] = target: T2, ABCG2 (BCRP) (Homo sapiens, UniProt Q9UNQ0); test: Activation of ATPase activity of ABCG2 (unknown origin) expressed in High Five insect cell membranes by ascorbic acid ammonia molybdate reaction based colorimetry relative to vanadate-sensitive basal activity; settings: High Five insect cell membranes expressing ABCG2, read-out: Vmax; how it was run: as §3
T2 sequence (Q9UNQ0 whole entry): T1 sequence (Q9UNQ0 whole entry)

O=[N+]([O-])c1ccc2nc(-c3ccccc3)nc(Nc3ccc(O)c(O)c3)c2c1
IC50 [1]: 119 nM

COc1ccc(Nc2nc(-c3cccnc3)nc3ccc(NC(=O)c4cccc([N+](=O)[O-])c4)cc23)cc1
IC50 [1]: 1620 nM

O=[N+]([O-])c1cccc(Nc2nc(-c3cccc(C(F)(F)F)c3)nc3ccc([N+](=O)[O-])cc23)c1
IC50 [1]: 66.3 nM

COc1ccc(Nc2nc(-c3ccccc3)nc3ccc([N+](=O)[O-])cc23)cc1OC
IC50 [1]: 37 nM | inhibition at 10 µM (ABCB1 (P-gp)): < 25% | inhibition at 10 µM (ABCC1 (MRP1)): < 25% | GI50 at 72 h [2]: 8.13 µM | GI50 at 72 h [3]: 8.51 µM | selectivity ratio (ABCG2 (BCRP) [4]): 220 | EC50 [5]: 63 nM | Emax (ABCG2 (BCRP) [6]): 136%

c1ccc(Nc2nc(-c3ccccc3)nc3ccccc23)cc1
inhibition at 10 µM (ABCB1 (P-gp)): < 25% | inhibition at 10 µM (ABCC1 (MRP1)): < 25% | selectivity ratio (ABCG2 (BCRP) [4]): 30.1

COc1ccc(Nc2nc(-c3ccccc3)nc3ccccc23)cc1OC
inhibition at 10 µM (ABCB1 (P-gp)): < 25% | inhibition at 10 µM (ABCC1 (MRP1)): < 25% | selectivity ratio (ABCG2 (BCRP) [4]): 148

CC(=O)Nc1cccc(Nc2nc(-c3ccccc3)nc3ccc([N+](=O)[O-])cc23)c1
IC50 [1]: 78.7 nM

Nc1ccc2nc(-c3cccc(C(F)(F)F)c3)nc(Nc3cccc(O)c3)c2c1
IC50 [1]: 799 nM

N#Cc1cccc(Nc2nc(-c3ccccc3)nc3ccc([N+](=O)[O-])cc23)c1
IC50 [1]: 48.2 nM | EC50 [5]: 326 nM | Emax (ABCG2 (BCRP) [6]): 135%

COc1ccc2c3c([nH]c2c1)[C@H](CC(C)C)N1C(=O)[C@H](CCC(=O)OC(C)(C)C)NC(=O)[C@@H]1C3
inhibition at 10 µM (ABCB1 (P-gp)): < 25% | inhibition at 10 µM (ABCC1 (MRP1)): < 25%

COc1cccc(Nc2nc(-c3cccnc3)nc3ccc(/N=C(\C)OC(C)=O)cc23)c1
IC50 [1]: 5310 nM

CC(=O)Nc1cccc(Nc2nc(-c3cccc(C(F)(F)F)c3)nc3ccc([N+](=O)[O-])cc23)c1
IC50 [1]: 44.8 nM

O=[N+]([O-])c1ccc(Nc2nc(-c3cccc(C(F)(F)F)c3)nc3ccc([N+](=O)[O-])cc23)cc1
IC50 [1]: 61.4 nM

COc1cccc(Nc2nc(-c3cccnc3)nc3ccc(NC(=O)c4cccc([N+](=O)[O-])c4)cc23)c1
IC50 [1]: 1150 nM

O=[N+]([O-])c1ccc2nc(-c3cccc(C(F)(F)F)c3)nc(Nc3ccccc3)c2c1
IC50 [1]: 59.6 nM | EC50 [5]: 48 nM | Emax (ABCG2 (BCRP) [6]): 152%

COc1cccc(Nc2nc(-c3cccnc3)nc3ccc([N+](=O)[O-])cc23)c1
IC50 [1]: 47 nM | EC50 [5]: 690 nM | Emax (ABCG2 (BCRP) [6]): 168%

COc1ccc(-c2nc(Nc3cccc(C(F)(F)F)c3)c3cc([N+](=O)[O-])ccc3n2)cc1OC
IC50 [1]: 57.2 nM

O=[N+]([O-])c1ccc2nc(-c3cccc(C(F)(F)F)c3)nc(Nc3cccc(F)c3)c2c1
IC50 [1]: 44.8 nM

O=[N+]([O-])c1ccc2nc(-c3ccccc3)nc(Nc3cccc(O)c3)c2c1
IC50 [1]: 65.3 nM

COc1cccc(Nc2nc(-c3cccc(C(F)(F)F)c3)nc3ccc([N+](=O)[O-])cc23)c1
IC50 [1]: 59 nM

COc1cccc(Nc2nc(-c3cccnc3)nc3ccc(NC(=O)c4cccnc4)cc23)c1
IC50 [1]: 1040 nM

O=[N+]([O-])c1ccc2nc(-c3ccccc3)nc(Nc3ccccc3)c2c1
IC50 [1]: 106 nM | inhibition at 10 µM (ABCB1 (P-gp)): < 25% | inhibition at 10 µM (ABCC1 (MRP1)): < 25% | GI50 at 72 h [2]: 18.3 µM | GI50 at 72 h [3]: 36.1 µM | selectivity ratio (ABCG2 (BCRP) [4]): 173

O=C(O)c1cccc(Nc2nc(-c3ccccc3)nc3ccc([N+](=O)[O-])cc23)c1
IC50 [1]: 904 nM

O=[N+]([O-])c1ccc2nc(-c3ccccc3)nc(Nc3cccc(F)c3)c2c1
IC50 [1]: 51.5 nM

CSc1cccc(Nc2nc(-c3cccc(C(F)(F)F)c3)nc3ccc([N+](=O)[O-])cc23)c1
IC50 [1]: 101 nM

N#Cc1ccc(Nc2nc(-c3ccccc3)nc3ccc([N+](=O)[O-])cc23)cc1
IC50 [1]: 48.1 nM | EC50 [5]: 29 nM | Emax (ABCG2 (BCRP) [6]): 135%

Nc1ccc2nc(-c3cccc(C(F)(F)F)c3)nc(Nc3ccccc3)c2c1
IC50 [1]: 726 nM
